Measurements as given in paper PMC2750823 (Molecular cancer therapeutics, 2009).

How the values were obtained:
PC3ML cells = experiment: Cell viability, ATP-LITE assay; type: cell-based; settings: Homo sapiens, PC3-ML, 72 h, read-out: PC3ML EC50
Procedure, shortened: (§1)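 Human cancer cells are grown in F12 or RPMI1640 medium with 5 mM L-glutamine, 5% FBS and penicillin/streptomycin. Cells are seeded at densities chosen by doubling time. Fresh 5% serum medium is added, and test compound is applied 24 h after seeding at varied concentrations in 0.1% DMSO. After 72 h, ATP is read with ATP-LITE reagent and normalized to DMSO-treated controls.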

H1299 cells = experiment: Cell viability, ATP-LITE assay; type: cell-based; settings: Homo sapiens, NCI-H1299, 72 h, read-out: H1299 EC50
[1] = system: RS11846 human lymphoma cell line; experiment: Apoptosis, Annexin V-FITC and propidium iodide assay; type: cell-based; settings: read-out: RS11846 EC50 (Annexin V-FITC and propidium iodide assay)
[2] = system: H460 human lung cancer cell line; experiment: Cell viability, ATP-LITE assay; type: cell-based; settings: NCI-H460, 72 h, read-out: H460 EC50
Procedure, shortened: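 H460 cells were grown in F12 or RPMI1640 with 5 mM L-glutamine, 5% FBS and penicillin/streptomycin, then plated at 2000 cells/well. After 24 h, fresh 5% medium was added, followed by test compound at final concentrations in 0.1% DMSO. Viability was read with ATP-LITE after 72 h of treatment, and data were normalized to DMSO-treated cells.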

[3] = system: RS11846 human lymphoma cell line; experiment: Cell viability, ATP-LITE assay; type: cell-based; settings: 72 h, read-out: RS11846 EC50 (ATP-LITE assay)
Procedure, shortened: as §1

[4] = Liver microsomal stability; type: in vitro ADME; settings: rat, microsomes, 4 µM, pH 7.4
Plasma stability = type: in vitro ADME; settings: rat, 100 µM
Mcl-1 = settings: cited from earlier work
H1299 = settings: cited from earlier work

Q: Which results are given for Cc1cc2c(C(C)C)c(O)c(O)c(C=O)c2c(O)c1-c1c(C)cc2c(C(C)C)c(O)c(O)c(C=O)c2c1O [Gossypol]?
A: EC50 (PC3ML cells): 3.1 µM; EC50 (H1299 cells): 6 µM; EC50 [1]: 4.23 µM; EC50 [2]: 3 µM; EC50 [3]: 2.2 µM

Q: Which EC50 (PC3ML cells) does the source give for Cc1cc2c(C(C)C)c(O)c(O)cc2c(O)c1-c1c(C)cc2c(C(C)C)c(O)c(O)cc2c1O [Apogossypol] here?
A: 10.3 µM

Q: And the EC50 [1]?
A: 8.6 µM

Q: What about the EC50 [2] of the same compound?
A: 5.8 µM

Q: What about the “Microsomal Stability (T=1 hr)” value [4] of the same compound?
A: 60%

Q: What about the “Plasma Stability (T=1 hr)” value (Plasma stability) of the same compound?
A: 53%

Q: What about the EC50 [3] of the same compound?
A: 5 µM

Q: Which “effectiveness against Mcl-1” value (Mcl-1) does the source give for CN(C)CC[C@H](CSc1ccccc1)Nc1ccc(S(=O)(=O)NC(=O)c2ccc(N3CCN(Cc4ccccc4-c4ccc(Cl)cc4)CC3)cc2)cc1[N+](=O)[O-] [ABT-737] here?
A: not effective

Q: And the “killing Mcl-1 overexpressing cell lines such as the H1299” value (H1299)?
A: not effective
